According to article PMC7127808 (Biochimie, 2017):

Legend:
[1] = biological target: Human placental aminopeptidase N (hAPN) (Homo sapiens, UniProt P15144); test: Human placental aminopeptidase N; assay type: biochemical; settings: read-out: IC50 vs hAPN; 30 min pre-incubation; substrate at KM; n = 4
[2] = test system: Wistar rats; test: Mortality and spontaneous behavior after intraperitoneal injection; assay type: in vivo; settings: 3 μg/g b.w. intraperitoneal, compared to the vehicle group (not shown)
[3] = biological target: T1, rat APN activity (Rattus norvegicus, UniProt P15684); test: In vivo effects of inhibitors on APN activity in rat organs; settings: for blood-brain barrier crossing: inferred from inhibition of APN activity in the brain of rats
T1 sequence (P15684 1-965): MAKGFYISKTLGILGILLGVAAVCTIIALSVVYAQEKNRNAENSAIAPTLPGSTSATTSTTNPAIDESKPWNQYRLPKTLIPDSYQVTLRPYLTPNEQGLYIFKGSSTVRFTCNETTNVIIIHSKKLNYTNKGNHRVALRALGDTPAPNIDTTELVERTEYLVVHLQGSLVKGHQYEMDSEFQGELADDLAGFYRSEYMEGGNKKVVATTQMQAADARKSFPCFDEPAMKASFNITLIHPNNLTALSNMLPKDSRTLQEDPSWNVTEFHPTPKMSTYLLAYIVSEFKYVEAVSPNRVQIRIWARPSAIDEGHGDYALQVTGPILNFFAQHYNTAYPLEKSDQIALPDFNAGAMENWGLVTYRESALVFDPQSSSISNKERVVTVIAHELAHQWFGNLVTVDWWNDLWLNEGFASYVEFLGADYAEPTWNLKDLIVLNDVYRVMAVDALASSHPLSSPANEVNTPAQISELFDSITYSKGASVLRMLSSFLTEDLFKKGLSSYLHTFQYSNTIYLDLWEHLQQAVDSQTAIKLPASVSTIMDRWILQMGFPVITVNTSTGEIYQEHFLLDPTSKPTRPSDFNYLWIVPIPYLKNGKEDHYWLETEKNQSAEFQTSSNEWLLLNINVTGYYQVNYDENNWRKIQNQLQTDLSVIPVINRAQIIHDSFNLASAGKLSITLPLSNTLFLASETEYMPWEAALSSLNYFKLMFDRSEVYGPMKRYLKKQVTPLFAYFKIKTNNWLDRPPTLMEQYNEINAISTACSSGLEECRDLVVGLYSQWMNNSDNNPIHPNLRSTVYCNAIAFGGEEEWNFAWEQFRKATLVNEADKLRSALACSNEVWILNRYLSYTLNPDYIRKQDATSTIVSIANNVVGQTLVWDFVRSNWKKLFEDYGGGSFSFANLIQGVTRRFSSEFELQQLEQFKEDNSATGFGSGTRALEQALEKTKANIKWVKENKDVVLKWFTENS
Method in brief: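 Wistar rats (80–100 days, 260–300 g) got one intraperitoneal injection of inhibitor, 3 μg/g body weight in 100 μL 0.9% saline, or saline alone (n = 6 per group). Decapitation 1 h later; organs frozen, stored at −70 °C. NaCl-washed membranes from 10% (w/v) homogenates in 50 mM Tris-HCl pH 8. APN kinetic assay as for porcine APN, 30 min. Mean ± SD; ANOVA, Tukey-Kramer.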

[4] = biological target: porcine kidney cortex glutamyl aminopeptidase (porcine aminopeptidase A; pAPA) (Sus scrofa, UniProt Q95334); test: Porcine aminopeptidase A; assay type: biochemical; settings: read-out: IC50 vs pAPA; dose-response, L-Glu-pNA
Method in brief: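 Microsomes from porcine kidney cortex, prepared as for placental APN, used at 1 mg/mL in 50 mM Tris-HCl pH 8, 0.1% Triton X100, 1 mM CaCl2. Substrate L-Glu-pNA at or below one KM. p-Nitroaniline release read at 405 nm every 15 s for 5 min, 37 °C. Test compounds came from 10 mM DMSO stocks diluted in buffer. IC50 came from nonlinear regression of dose-response data.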

[5] = biological target: T2, Porcine kidney APN (pAPN) (Sus scrofa, UniProt P15145); test: Porcine kidney APN; assay type: biochemical; settings: for Inhibition Type: Table 1, hAPN and pAPN, Lineweaver-Burk diagnosis (hAPN data not shown); for α (pAPN): factor between αKi and Ki vs pAPN; for IC50: read-out: IC50 vs pAPN, 30 min pre-incubation, substrate at KM, n = 4
T2 sequence (P15145 1-963): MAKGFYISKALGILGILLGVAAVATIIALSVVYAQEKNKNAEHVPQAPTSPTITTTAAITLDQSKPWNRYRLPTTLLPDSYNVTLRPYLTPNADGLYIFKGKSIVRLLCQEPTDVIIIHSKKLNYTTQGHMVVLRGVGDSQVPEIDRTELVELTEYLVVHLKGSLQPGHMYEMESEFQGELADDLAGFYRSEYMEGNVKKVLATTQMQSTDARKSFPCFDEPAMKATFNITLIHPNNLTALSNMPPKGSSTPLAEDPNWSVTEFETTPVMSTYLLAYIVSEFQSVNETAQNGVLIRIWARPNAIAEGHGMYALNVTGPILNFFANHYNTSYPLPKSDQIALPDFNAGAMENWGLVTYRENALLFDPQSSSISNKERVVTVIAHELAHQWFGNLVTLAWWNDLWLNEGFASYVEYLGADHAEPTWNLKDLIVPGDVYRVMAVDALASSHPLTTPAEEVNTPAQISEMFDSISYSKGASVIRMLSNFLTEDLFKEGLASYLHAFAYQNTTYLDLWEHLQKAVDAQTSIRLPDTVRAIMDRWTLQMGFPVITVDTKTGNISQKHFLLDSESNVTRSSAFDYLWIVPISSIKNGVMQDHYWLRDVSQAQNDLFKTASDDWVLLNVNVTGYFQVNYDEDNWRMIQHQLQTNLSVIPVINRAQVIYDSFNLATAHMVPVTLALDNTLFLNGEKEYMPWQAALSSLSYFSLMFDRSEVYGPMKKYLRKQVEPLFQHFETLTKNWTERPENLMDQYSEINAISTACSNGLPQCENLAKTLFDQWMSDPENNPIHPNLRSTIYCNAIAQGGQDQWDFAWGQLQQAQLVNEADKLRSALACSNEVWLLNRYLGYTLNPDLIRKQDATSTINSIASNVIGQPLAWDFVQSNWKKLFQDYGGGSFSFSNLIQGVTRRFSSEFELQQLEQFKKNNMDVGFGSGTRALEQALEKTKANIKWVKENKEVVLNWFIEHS

[6] = rat, 3 μg/g b.w. intraperitoneal, 60 min, vs saline injected animals

Chain of porcine kidney cortex glutamyl aminopeptidase (porcine aminopeptidase A; pAPA) (Q95334 whole entry): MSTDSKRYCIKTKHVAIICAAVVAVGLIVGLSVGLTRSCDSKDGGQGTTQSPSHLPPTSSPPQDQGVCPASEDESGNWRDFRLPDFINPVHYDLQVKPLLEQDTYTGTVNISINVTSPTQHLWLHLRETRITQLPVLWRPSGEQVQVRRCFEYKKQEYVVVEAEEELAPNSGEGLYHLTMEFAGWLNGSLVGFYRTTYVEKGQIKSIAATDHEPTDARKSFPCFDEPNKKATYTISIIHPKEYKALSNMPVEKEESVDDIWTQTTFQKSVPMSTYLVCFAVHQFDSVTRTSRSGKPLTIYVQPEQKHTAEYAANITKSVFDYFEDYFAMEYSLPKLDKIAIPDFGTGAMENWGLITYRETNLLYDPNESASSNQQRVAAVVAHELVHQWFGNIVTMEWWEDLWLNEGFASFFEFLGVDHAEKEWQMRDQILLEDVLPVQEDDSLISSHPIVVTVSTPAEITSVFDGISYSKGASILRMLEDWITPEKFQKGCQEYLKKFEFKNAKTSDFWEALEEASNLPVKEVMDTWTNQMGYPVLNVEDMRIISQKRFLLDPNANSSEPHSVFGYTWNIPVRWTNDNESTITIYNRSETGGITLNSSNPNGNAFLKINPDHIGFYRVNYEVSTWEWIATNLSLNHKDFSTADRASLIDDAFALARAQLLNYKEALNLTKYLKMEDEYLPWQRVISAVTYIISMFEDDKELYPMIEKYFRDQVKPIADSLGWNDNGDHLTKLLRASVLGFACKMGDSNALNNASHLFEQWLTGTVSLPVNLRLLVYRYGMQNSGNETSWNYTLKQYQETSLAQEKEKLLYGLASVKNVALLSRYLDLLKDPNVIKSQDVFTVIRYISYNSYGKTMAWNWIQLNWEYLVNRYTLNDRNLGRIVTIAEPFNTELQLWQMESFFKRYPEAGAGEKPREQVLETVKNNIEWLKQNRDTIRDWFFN
Chain of Human placental aminopeptidase N (hAPN) (P15144 whole entry): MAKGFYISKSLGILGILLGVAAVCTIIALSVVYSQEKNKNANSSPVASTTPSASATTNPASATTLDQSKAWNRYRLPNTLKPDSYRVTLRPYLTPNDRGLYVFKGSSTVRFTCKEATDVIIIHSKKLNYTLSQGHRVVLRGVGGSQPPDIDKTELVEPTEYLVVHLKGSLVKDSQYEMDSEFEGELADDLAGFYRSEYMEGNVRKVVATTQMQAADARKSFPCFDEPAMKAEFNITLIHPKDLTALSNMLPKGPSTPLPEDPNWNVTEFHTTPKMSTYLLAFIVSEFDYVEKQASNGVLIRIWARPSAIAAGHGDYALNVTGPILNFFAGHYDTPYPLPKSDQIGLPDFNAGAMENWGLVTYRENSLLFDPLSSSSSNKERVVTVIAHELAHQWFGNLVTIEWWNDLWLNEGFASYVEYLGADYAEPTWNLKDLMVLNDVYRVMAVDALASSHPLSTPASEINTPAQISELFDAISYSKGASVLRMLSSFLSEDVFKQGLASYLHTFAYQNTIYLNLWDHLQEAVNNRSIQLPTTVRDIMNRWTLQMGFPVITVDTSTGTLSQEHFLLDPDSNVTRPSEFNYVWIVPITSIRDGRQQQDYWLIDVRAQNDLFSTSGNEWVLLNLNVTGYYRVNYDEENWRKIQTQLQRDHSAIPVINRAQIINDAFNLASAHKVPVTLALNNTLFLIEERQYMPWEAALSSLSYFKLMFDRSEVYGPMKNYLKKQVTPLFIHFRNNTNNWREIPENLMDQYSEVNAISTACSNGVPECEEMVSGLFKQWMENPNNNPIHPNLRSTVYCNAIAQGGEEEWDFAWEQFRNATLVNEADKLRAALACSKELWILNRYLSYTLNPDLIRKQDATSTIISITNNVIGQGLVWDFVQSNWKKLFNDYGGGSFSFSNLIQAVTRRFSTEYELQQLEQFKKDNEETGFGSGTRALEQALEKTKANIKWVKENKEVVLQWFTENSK

SMILES | IC50 [1] | mortality or change in rat spontaneous behavior [2] | blood-brain barrier crossing [3] | APN activity in brain [3, 6] | APN activity in kidney [3, 6] | APN activity in liver [3, 6] | IC50 [4] | Inhibition Type [5] | α (pAPN) [5] | IC50 [5] | APN activity in pancreas [3, 6]
O=C(NNC(=NS(=O)(=O)c1ccc(-n2nc(C(F)(F)F)cc2-c2cccs2)cc1)N1CCCC1)c1ccc(Cl)cc1 [BTB07018, N1-[[2-(4-chlorobenzoyl)hydrazino](tetrahydro-1H-pyrrol-1-yl)methylidene]-4-[5-(2-thienyl)-3-(trifluoromethyl)-1H-pyrazol-1-yl]benzene-1-sulfonamide] | 2.67 ± 0.11 µM | did not induce any mortality or change in rat spontaneous behavior | crossed the blood-brain barrier | decreased APN activity | decreased APN activity | decreased APN activity | 4.74 ± 0.1 µM | Non-competitive α > 1 | 1.82 | 2.29 ± 0.1 µM | 
C(=C1c2ccccc2-c2c1ccc1ccccc21)c1cc2c3c(cccc3c1)-c1ccccc1-2 [BTB11079, 2-(7H-benzo[c]fluoren-7-ylidenmethyl)fluoranthene] |  | did not induce any mortality or change in rat spontaneous behavior |  |  |  |  | 3.88 ± 0.11 µM | Non-competitive α > 1 | 11.40 | 2.95 ± 0.1 µM | 
CC(C)C[C@H](NC(=O)[C@@H](O)[C@H](N)Cc1ccccc1)C(=O)O [Bestatin, reference compound] |  |  |  |  |  |  |  | Non-competitive α > 1 | 5.97 |  | 
N#Cc1cc(Cc2ccc3c(ccc4ccccc43)c2C#N)cc2c1ccc1ccccc12 [JFD00064, 2-[(1-cyano-3-phenanthryl)methyl]phenanthrene-1-carbonitrile] |  | did not induce any mortality or change in rat spontaneous behavior | crossed the blood-brain barrier | decreased APN activity | decreased APN activity | decreased APN activity | 1.82 ± 0.11 µM | Non-competitive α > 1 | 2.69 | 2.83 ± 0.1 µM | inhibited the APN activity
